Laboratory results: ChEMBL document CHEMBL4130398, “Cyperaceae Species Are Potential Sources of Natural Mammalian Arginase Inhibitors with Positive Effects on Vascular Function” (J Nat Prod, 2017)

Key:
Bos taurus = species: Bos taurus; experiment: Inhibition of bovine liver arginase assessed as reduction in urea production at 100 uM using L-arginine as substrate after 60 mins in presence of MnCl2 by alpha-isonitrosopropiophenone reagent based spectrophotometric analysis relative to control
How it was run: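 Purified bovine liver arginase I (0.025 U/μL in Tris-HCl 50 mM pH 7.5 with 0.1% BSA) with 10 mM MnCl2 cofactor, inhibitor from DMSO stock diluted in water, and L-arginine (0.05 M, pH 9.7). Incubated 60 min at 37 °C. Acid quench, then α-isonitrosopropiophenone at 100 °C for 45 min, A550. Activity relative to solvent control; three experiments in duplicate, mean ± SEM.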

[1] = Inhibition of bovine liver arginase assessed as reduction in urea production using L-arginine as substrate after 60 mins in presence of MnCl2 by alpha-isonitrosopropiophenone reagent based spectrophotometric analysis; design: species or system Bos taurus
How it was run: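 Purified bovine liver arginase I with MnCl2 (10 mM) in Tris-HCl pH 7.5/BSA buffer, L-arginine substrate (0.05 M, pH 9.7). Inhibitors from 70 mM DMSO stocks, final 0.1–1000 μM in the well. 60 min at 37 °C, then urea read with α-isonitrosopropiophenone at 550 nm. IC50 taken from semilog plots of inhibition relative to solvent control; three experiments in triplicate, mean ± SEM.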

SMILES | inhibition (Bos taurus) [%] | IC50 [1] [µM]
Oc1cc(O)cc([C@@H]2c3c(/C=C/c4ccc(O)c(O)c4)cc(O)cc3O[C@H]2c2ccc(O)c(O)c2)c1 | 80 to 90 | 22.6
Oc1cc(O)cc([C@@H]2[C@@H](c3ccc(O)c(O)c3)c3cc(O)c(O)cc3[C@@H]3c4c(O)cc(O)cc4[C@@H]4c5c(cc(O)cc5[C@H]32)O[C@H]4c2ccc(O)c(O)c2)c1 | 80 to 90 | 12.2
Oc1ccc([C@H]2Oc3cc(O)cc([C@@H]4[C@H](c5cc(O)cc(O)c5)[C@@H](c5ccc(O)cc5)O[C@@H]4c4ccc(O)cc4)c3[C@@H]2c2cc(O)cc3c2[C@@H](c2cc(O)cc(O)c2)[C@H](c2ccc(O)c(O)c2)O3)cc1 | 80 to 90 | 25.3
Oc1ccc([C@H]2Oc3cc(O)cc([C@@H]4[C@H](c5cc(O)cc(O)c5)[C@@H](c5ccc(O)cc5)O[C@@H]4c4ccc(O)cc4)c3[C@@H]2c2cc(O)cc3c2[C@@H](c2cc(O)cc(O)c2)[C@H](c2ccc(O)cc2)O3)cc1 | 80 to 90 | 

Results, then the compound that gave them:

inhibition (Bos taurus) [%] | IC50 [1] [µM] | SMILES
80 to 90 | 27.8 | Oc1ccc(/C=C/c2cc(O)cc3c2[C@H](c2cc(O)cc(O)c2)[C@@H](c2ccc(O)cc2)O3)cc1
 | 1.7 | N=C(NO)NCC[C@H](N)C(=O)O [NOR-NOHA]
80 to 90 | 12.6 | Oc1cc(O)cc(/C=C/c2ccc(O)c(O)c2)c1 [PICEATANNOL]
80 to 90 |  | OC[C@H]1O[C@@H](Oc2cc(/C=C/c3ccc(O)cc3)cc(O[C@@H]3O[C@H](CO)[C@@H](O)[C@H](O)[C@H]3O)c2)[C@H](O)[C@@H](O)[C@@H]1O
80 to 90 | 182 | Oc1ccc([C@H]2c3c(O)cc(O)cc3[C@H]3c4c(cc(O)cc4[C@@H]2O)O[C@H]3c2ccc(O)cc2)cc1
